Values after ≈ are worked out from the molar mass of the structure shown.
Legend:
[1] = tested on: Klebsiella pneumoniae; experiment: Antimicrobial activity against Klebsiella pneumoniae at 64 ug/ml after 24 hrs by agar diffusion technique; type: functional; details: read-out: DIZ
Summary of the method: (§1)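 Strains came from a university microbiology department. Inocula were 10⁶ CFU/mL. Mueller-Hinton agar was seeded with culture, poured 3–4 mm thick, and 10 mm cups were bored. Compounds were dissolved in DMF (10 mg/mL stock), diluted, and the solution was placed in the cups. Plates were incubated at 37 °C overnight. Inhibition zone diameter (mm) was read at 24 h.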

[2] = tested on: Pseudomonas aeruginosa; experiment: Antimicrobial activity against Pseudomonas aeruginosa after 24 hrs by agar diffusion technique; type: functional; details: for MIC: Pseudomonas aeruginosa, 24 h
Summary of the method: (§2)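 Agar cup diffusion on Mueller-Hinton agar seeded from 10⁶ CFU/mL suspensions, with 10 mm cups in a 3–4 mm layer. Compounds were in DMF (10 mg/mL stock) at several concentrations. Plates were incubated at 37 °C and zones measured after 24 h. MIC was taken as the intercept of the plot of log concentration against inhibition zone diameter.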

[3] = Octanol-phosphate buffer partition coefficient, log D at pH 7.4 by spectrophotometry; type: physicochemical
Summary of the method: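 Shake-flask method. A 0.2 mg/mL stock was diluted into pH 7.4 phosphate buffer and mixed with an equal volume of n-octanol, phases mutually presaturated and protected from light. Samples were vortexed 3 min, then shaken 5 h at 25 °C. Both phases were assayed by UV at 270–280 nm. D is the molar concentration ratio, octanol to aqueous.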

[4] = tested on: Staphylococcus aureus; experiment: Antimicrobial activity against Staphylococcus aureus at 512 ug/ml after 24 hrs by agar diffusion technique; type: functional; details: read-out: DIZ; summary of the method: as §1
[5] = tested on: Escherichia coli; experiment: Antimicrobial activity against Escherichia coli at 64 ug/ml after 24 hrs by agar diffusion technique; type: functional; details: read-out: DIZ; summary of the method: as §1
[6] = tested on: Staphylococcus aureus; experiment: Antimicrobial activity against Staphylococcus aureus after 24 hrs by agar diffusion technique; type: functional; details: for MIC: Staphylococcus aureus, 24 h; summary of the method: as §2
[7] = tested on: Pseudomonas aeruginosa; experiment: Antimicrobial activity against Pseudomonas aeruginosa at 16 ug/ml after 24 hrs by agar diffusion technique; type: functional; details: read-out: DIZ; summary of the method: as §1
[8] = tested on: Escherichia coli; experiment: Antimicrobial activity against Escherichia coli after 24 hrs by agar diffusion technique; type: functional; details: for MIC: Escherichia coli, 24 h; summary of the method: as §2
[9] = tested on: Klebsiella pneumoniae; experiment: Antimicrobial activity against Klebsiella pneumoniae after 24 hrs by agar diffusion technique; type: functional; details: for MIC: Klebsiella pneumoniae, 24 h; summary of the method: as §2
[10] = tested on: Escherichia coli; experiment: Antimicrobial activity against Escherichia coli at 128 ug/ml after 24 hrs by agar diffusion technique; type: functional; details: read-out: DIZ; summary of the method: as §1
[11] = tested on: Escherichia coli; experiment: Antimicrobial activity against Escherichia coli at 16 ug/ml after 24 hrs by agar diffusion technique; type: functional; details: read-out: DIZ; summary of the method: as §1
[12] = tested on: Klebsiella pneumoniae; experiment: Antimicrobial activity against Klebsiella pneumoniae at 16 ug/ml after 24 hrs by agar diffusion technique; type: functional; details: read-out: DIZ; summary of the method: as §1
[13] = tested on: Escherichia coli; experiment: Antimicrobial activity against Escherichia coli at 4 ug/ml after 24 hrs by agar diffusion technique; type: functional; details: read-out: DIZ; summary of the method: as §1
[14] = tested on: Klebsiella pneumoniae; experiment: Antimicrobial activity against Klebsiella pneumoniae at 512 ug/ml after 24 hrs by agar diffusion technique; type: functional; details: read-out: DIZ; summary of the method: as §1
[15] = tested on: Klebsiella pneumoniae; experiment: Antimicrobial activity against Klebsiella pneumoniae at 4 ug/ml after 24 hrs by agar diffusion technique; type: functional; details: read-out: DIZ; summary of the method: as §1
[16] = tested on: Staphylococcus aureus; experiment: Antimicrobial activity against Staphylococcus aureus at 16 ug/ml after 24 hrs by agar diffusion technique; type: functional; details: read-out: DIZ; summary of the method: as §1
[17] = tested on: Staphylococcus aureus; experiment: Antimicrobial activity against Staphylococcus aureus at 128 ug/ml after 24 hrs by agar diffusion technique; type: functional; details: read-out: DIZ; summary of the method: as §1
[18] = tested on: Pseudomonas aeruginosa; experiment: Antimicrobial activity against Pseudomonas aeruginosa at 64 ug/ml after 24 hrs by agar diffusion technique; type: functional; details: read-out: DIZ; summary of the method: as §1
[19] = tested on: Pseudomonas aeruginosa; experiment: Antimicrobial activity against Pseudomonas aeruginosa at 128 ug/ml after 24 hrs by agar diffusion technique; type: functional; details: read-out: DIZ; summary of the method: as §1
[20] = tested on: Escherichia coli; experiment: Antimicrobial activity against Escherichia coli at 512 ug/ml after 24 hrs by agar diffusion technique; type: functional; details: read-out: DIZ; summary of the method: as §1
[21] = tested on: Pseudomonas aeruginosa; experiment: Antimicrobial activity against Pseudomonas aeruginosa at 512 ug/ml after 24 hrs by agar diffusion technique; type: functional; details: read-out: DIZ; summary of the method: as §1
[22] = tested on: Pseudomonas aeruginosa; experiment: Antimicrobial activity against Pseudomonas aeruginosa at 4 ug/ml after 24 hrs by agar diffusion technique; type: functional; details: read-out: DIZ; summary of the method: as §1
[23] = tested on: Klebsiella pneumoniae; experiment: Antimicrobial activity against Klebsiella pneumoniae at 128 ug/ml after 24 hrs by agar diffusion technique; type: functional; details: read-out: DIZ; summary of the method: as §1
[24] = tested on: Staphylococcus aureus; experiment: Antimicrobial activity against Staphylococcus aureus at 64 ug/ml after 24 hrs by agar diffusion technique; type: functional; details: read-out: DIZ; summary of the method: as §1
[25] = tested on: Staphylococcus aureus; experiment: Antimicrobial activity against Staphylococcus aureus at 4 ug/ml after 24 hrs by agar diffusion technique; type: functional; details: read-out: DIZ; summary of the method: as §1

Row | MIC [2] [µg/mL] | MIC [6] [µg/mL] | MIC [8] [µg/mL] | MIC [9] [µg/mL] | Structure (SMILES) | zone of inhibition at 64 µg/mL [1] [mm] | logMIC [2] | zone of inhibition at 512 µg/mL [4] [mm] | zone of inhibition at 64 µg/mL [5] [mm] | logMIC [6] | zone of inhibition at 16 µg/mL [7] [mm] | logMIC [8] | logMIC [9] | zone of inhibition at 128 µg/mL [10] [mm] | zone of inhibition at 16 µg/mL [11] [mm] | zone of inhibition at 16 µg/mL [12] [mm] | zone of inhibition at 4 µg/mL [13] [mm] | zone of inhibition at 512 µg/mL [14] [mm] | zone of inhibition at 4 µg/mL [15] [mm] | zone of inhibition at 16 µg/mL [16] [mm] | zone of inhibition at 128 µg/mL [17] [mm] | also measured
1 | 9 (≈ 21 µM) | 10 (≈ 23.3 µM) | < 1 | 8 (≈ 18.6 µM) | CCn1cc(C(=O)O)c(=O)c2cc(F)c(N3CCN(CN4N=C(C)CC4=O)CC3)cc21 | 3 | 0.95 | 3 | 10 | 1 | 3 | 0 | 0.9 | 10 | 8 | 2 | 8 | 11 | 0 | 0 | 3 | logD [3]: -0.85; zone of inhibition at 64 µg/mL [18]: 3 mm; zone of inhibition at 128 µg/mL [19]: 7 mm; zone of inhibition at 512 µg/mL [20]: 10 mm; zone of inhibition at 512 µg/mL [21]: 18 mm; zone of inhibition at 4 µg/mL [22]: 0 mm; zone of inhibition at 128 µg/mL [23]: 6 mm; zone of inhibition at 64 µg/mL [24]: 7 mm; zone of inhibition at 4 µg/mL [25]: 0 mm
2 | 5 (≈ 11.6 µM) | 4 (≈ 9.29 µM) | < 1 | 128 (≈ 297 µM) | CCn1cc(C(=O)O)c(=O)c2cc(F)c(N3CCN(CN4C(=O)CCC4=O)CC3)cc21 | 20 | 0.7 | 22 | 0 | 0.6 | 9 | 0 | 2.11 | 0 | 0 | 15 | 0 | 31 | 8 | 4 | 13 | logD [3]: -0.8; zone of inhibition at 64 µg/mL [18]: 13 mm; zone of inhibition at 128 µg/mL [19]: 15 mm; zone of inhibition at 512 µg/mL [20]: 5 mm; zone of inhibition at 512 µg/mL [21]: 27 mm; zone of inhibition at 4 µg/mL [22]: 0 mm; zone of inhibition at 128 µg/mL [23]: 22 mm; zone of inhibition at 64 µg/mL [24]: 12 mm; zone of inhibition at 4 µg/mL [25]: 0 mm
3 | 16 (≈ 38.2 µM) | < 1 | 128 (≈ 306 µM) | 128 (≈ 306 µM) | CCn1cc(C(=O)O)c(=O)c2cc(F)c(N3CCN(CN4CCOCC4)CC3)cc21 | 0 | 1.2 | 10 | 0 | 0 | 0 | 2.11 | 2.11 | 0 | 0 | 0 | 0 | 20 | 0 | 7 | 8 | logD [3]: -0.043; zone of inhibition at 64 µg/mL [18]: 3 mm; zone of inhibition at 128 µg/mL [19]: 3 mm; zone of inhibition at 512 µg/mL [20]: 30 mm; zone of inhibition at 512 µg/mL [21]: 15 mm; zone of inhibition at 4 µg/mL [22]: 0 mm; zone of inhibition at 128 µg/mL [23]: 0 mm; zone of inhibition at 64 µg/mL [24]: 7 mm; zone of inhibition at 4 µg/mL [25]: 5 mm
4 | 64 (≈ 134 µM) | > 512 | 128 (≈ 268 µM) | 9 (≈ 18.8 µM) | CCn1cc(C(=O)O)c(=O)c2cc(F)c(N3CCN(CN4C(=O)c5ccccc5C4=O)CC3)cc21 | 4 | 1.81 | 0 | 0 | 2.71 | 0 | 2.11 | 0.95 | 0 | 0 | 0 | 0 | 10 | 0 | 0 | 0 | zone of inhibition at 64 µg/mL [18]: 0 mm; zone of inhibition at 128 µg/mL [19]: 10 mm; zone of inhibition at 512 µg/mL [20]: 9 mm; zone of inhibition at 512 µg/mL [21]: 12 mm; zone of inhibition at 4 µg/mL [22]: 0 mm; zone of inhibition at 128 µg/mL [23]: 8 mm; zone of inhibition at 64 µg/mL [24]: 0 mm; zone of inhibition at 4 µg/mL [25]: 0 mm

Source: ChEMBL document CHEMBL1137764, “Design, synthesis, antibacterial activity and physicochemical parameters of novel N-4-piperazinyl derivatives of norfloxacin” (Bioorg Med Chem, 2009)
